From PubChem BioAssay
An excerpt weighted towards active compounds, which were near 2.2% of everything screened.
BaF3 tox = reduces parental Ba/F3 cell viability, JAK2V617F counter-screen; CellTiter-Glo ATP luminescence; 220,000 compounds, 1.1% hits; AID 1486; inhibition, % at 5.6 µM;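 active = inhibition above a per-campaign cutoff, the mean inhibition of all tested compounds plus 3 SD, cut at about 27% in these data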;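 note: 0% = DMSO wells and 100% = JAK Inhibitor I control wells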
Ba/F3 V617F tox = loss of viability in JAK2V617F-driven Ba/F3 cells; 220,000 compounds, 1.1% hits; AID 1446; inhibition, % at 5.6 µM; Ba/F3 EpoR-JAK2V617F viability, ATP luminescence;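 active = inhibition above the campaign mean plus 3 SD over all tested compounds, cut at about 24% in these data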;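 note: cytokine-independent growth of Ba/F3 cells driven by EpoR plus mutant JAK2; 0% = DMSO-treated cells and 100% = JAK inhibitor I control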
MT stabilizer = stabilizes microtubules in HeLa cells. HeLa tubulin immunostaining HCS, 24 h; share of cells brighter than vehicle mean+2SD. % tubulin-high responders, % at 10 µM. 200,000 compounds, 0.83% hits. AID 2205;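 active = plate Z-score above 3 for both tubulin-high and condensed-nucleus cell shares, with cell loss under 80%, at 10 µM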;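 note: anti alpha tubulin signal scored within the nucleus-defined area of each cell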
APP transl inh = APP translation inhibition; SH-SY5Y APP 5'UTR-luciferase reporter, luminescence; inhibition, % at 2 µM; 190,000 compounds, 0.82% hits; AID 1285;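 active = inhibition above a set limit, derived from the sample mean plus 3 SD, cut at about 45% in these data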
IEC-6 tox = kills IEC-6 intestinal cells in KLF5 counter-screen; IEC-6 cytotoxicity, luminescence viability; inhibition, % at 5 µM; 290,000 compounds, 0.78% hits; AID 1825; in the data active = inhibition above about 22%;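 note: 0% = plate median of test compound wells and 100% = cytotoxic reference compound wells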
bCat nuc transl = beta-catenin nuclear translocation modulation. 190,000 compounds, 0.3% hits. HeLa beta-catenin nuclear translocation, immunofluorescence imaging. nuclear translocation activity, % at 5 µM;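 active = nuclear translocation activity above 50% at 5 µM, with a well cell count of 50 or more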;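 note: per-cell ratio of nuclear to cytoplasmic median beta-catenin stain intensity; plate controls were DMSO negative control for no effect and GSK-3 inhibitor IX positive control for full effect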
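Technique: fluorescence imaging of beta-catenin antibody stain plus DAPI / Material: human HeLa cell line / Incubation: compound treatment 24 h, 37°C, 5% CO2 / Read-out basis: % activation of per-cell nuclear versus cytoplasmic median beta-catenin signal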
Active calls of the source: *; . = not tested or not shown.

SMILES	BaF3 tox	Ba/F3 V617F tox	MT stabilizer	APP transl inh	IEC-6 tox	bCat nuc transl
O=C(c1ccc(Cl)cc1)N(Cc1ccco1)C1CCS(=O)(=O)C1 (centres undefined)	.	.	.	.	-1	.
CCCCC(=O)Nc1nc(C)c(-c2csc(Nc3cc(OC)ccc3OC)n2)s1	9	4	52*	2	-7	39
Fc1ccccc1NC(=S)NCCc1ccccc1	6	-3	2	-34	-6	0
COc1cc(C(=O)N2CCN(c3ccc(C)cc3C)CC2)cc(OC)c1OC	44*	37*	27*	76*	42*	27
Cc1ccc2c(CN(C)Cc3ccc(OC(F)F)cc3)cc(=O)oc2c1C	.	.	.	.	4	.
Clc1ccccc1-c1nnc2sc(-c3ccc4c(c3)OCO4)nn12	4	2	8	-22	2	2
COCC1CCN(C(=O)c2oc3c(F)cccc3c2C)C1 (centres undefined)	.	.	.	.	2	.
COc1cc(S(=O)(=O)n2c(C)nc3ccccc32)ccc1F	7	0	28*	0	11	.
O=C(CCN1C(=O)[C@@H]2Cc3ccccc3CN2C1=O)N[C@H](C(=O)O)c1ccccc1	.	.	.	.	4	.
Cc1ccc2[nH]c(=O)c3cc(C(=O)NC(C)C)sc3c2c1	.	.	.	.	-8	.
COc1ccccc1N1CCN(c2ncnc3c2oc2ccccc23)CC1	5	2	27*	-11	3	74*
CCNC(=O)Nc1ccc(OC)cc1OC	1	0	5	50*	-2	-4
CCOC(=O)c1sc2ncn(/N=C/c3ccc(O)c(OC)c3)c(=O)c2c1C	6	1	2	11	4	-2
Cn1c(Oc2ccc(Cl)c3cccnc23)nc2c1c(=O)n(Cc1ccccc1Cl)c(=O)n2C	94*	-2	2	-6	0	1
CN1/C(=C\C=[N+](C)c2ccccc2)C(C)(C)c2ccccc21	66*	75*	1	10	5	.
CC(=O)Oc1c(C)c(=O)n(C)c2ccccc12	42*	66*	2	-16	0	-5
Cc1ccc(Cn2c(O)c(N=NC(=S)Nc3ccccc3F)c3cc(S(=O)(=O)N4CCOCC4)ccc32)cc1	5	2	4	50*	8	1
COc1cccc(C=O)c1OCCCOc1cccc2cccnc12	.	.	.	.	6	.
COCCn1c(=S)[nH]c2cc(C(=O)N3CC(C)CC(C)C3)ccc2c1=O (centres undefined)	.	.	.	.	0	.
Nc1c2c(=O)oc(-c3ccccc3)cc2nn1-c1ccccc1	5	3	29*	-150	8	.
Cc1nn2cc(-c3cccc(Cl)c3)cnc2c1Cl	4	2	20*	-78	3	70*
O=C(c1ccc(F)cc1F)N1CCN(c2ccccn2)CC1	.	.	.	.	1	.
Cc1ccc2cccc(Oc3ccc([N+](=O)[O-])cc3[N+](=O)[O-])c2n1	2	2	16*	22	-3	.
Cc1cc2c(cc(C(=O)OCC(=O)NCc3ccco3)n2C)s1	-4	-5	51*	-13	12	44
Cc1nn(-c2ccccc2)c(C)c1/C=N/NC(=O)c1cc(-c2cccc3ccccc23)n[nH]1	5	6	21	4	7	0
SMILES	BaF3 tox	Ba/F3 V617F tox	MT stabilizer	APP transl inh	IEC-6 tox	bCat nuc transl
C=CCNC(=S)/N=c1/ccccn1CCC	56*	51*	.	.	0	2
O=C(N/N=C/c1cccc2ccccc12)c1n[nH]c2c1CCCC2	9	-2	31*	74*	2	9
Cc1ccc(CC(=O)N2CCN(C(=O)C3CCCO3)CC2)cc1 (centres undefined)	.	.	.	.	2	.
CC(C)c1ccc(C2C3=C(COC3=O)Nc3cc4c(cc32)OCO4)cc1 (centres undefined)	77*	71*	5	95*	90*	74*
COCCN(Cc1cc2ccc(C)cc2n2nnnc12)Cc1nnnn1C(C)(C)C	1	-3	3	46*	-4	-7
Cc1cc(OCC[N+]2(C)CCCCC2)nc2ccccc12	48*	50*	1	.	-9	-3
COc1ccc(N2CCCC2)c(NC(=O)c2ccc(Br)o2)c1	.	.	.	.	3	.
O=C(Nc1ccc(Br)cc1)c1ccc2c(c1)OCO2	.	.	.	.	5	.
CCCCn1c(N)c(N(CC)C(=O)c2ccc([N+](=O)[O-])c(C)c2)c(=O)[nH]c1=O	.	.	.	.	6	.
O=C(O)c1cccc(NC(=S)NC(=O)c2ccncc2)c1	2	3	11	60*	2	-2
CC1=C(C)/C(=N\OS(=O)(=O)c2ccc(C)cc2)C=CC1=O	68*	88*	2	90*	-6	-3
O=C1CCC(=O)N1c1ccc(-c2nc3ccccc3s2)cc1	89*	2	2	-107	-2	-4
COc1cc(C(=O)Nc2nc(C)c(Cc3ccc4c(c3)OCO4)s2)cc(OC)c1OC	74*	82*	15*	86*	16	16
COc1ccc(C(=O)NCCc2nnc3ccc(SCC(=O)NCCc4ccc(OC)c(OC)c4)nn23)cc1	.	.	.	.	-2	.
C(=N\Nc1nc2ccccc2[nH]1)/c1cccc2cccnc12	50*	91*	.	.	0	-1
OC(CNc1ccccc1)COc1ccc(OCC(O)CNc2ccccc2)cc1 (centres undefined)	34*	24*	2	-7	16	-4
CCCC(=O)OCCNc1cc(Sc2nc3ccccc3[nH]2)c2nonc2c1[N+](=O)[O-]	-1	-2	7	74*	7	0
COc1ccc(CNC(C)C2COc3ccccc3O2)c(OC)c1 (centres undefined)	96*	1	5	8	3	6
Cc1cc(C(=O)NN=C2C3CC4CC(C3)CC2C4)c2ccccc2n1	2	-3	2	76*	7	1
Cc1sc2ncnc(NC3CCN(Cc4ccccc4)CC3)c2c1C	34*	33*	4	4	16	-5
OC1(c2cccs2)CN(c2ccc(Br)cc2)C2=[N+]1CCCS2 (centres undefined)	-4	-2	.	.	-5	-2
CCn1c2ccccc2c2cc(/C=N/NC(=O)c3ccncc3)ccc21	4	0	13*	18	5	20
O=c1cc(C(F)(F)F)nc(SC/C=C/c2ccccc2)[nH]1	.	.	.	.	-3	.
CC(C)c1ccc(NC(=O)CN2C(=O)NC3(CCCC3)C2=O)cc1	.	.	.	.	-6	.
COc1cc(/C=N/NC(N)=S)ccc1OCc1ccc(C)cc1	48*	60*	4	-19	5	.
Cc1cc(NC(=O)Cc2ccccc2)c2ccccc2n1	73*	39*	3	-6	11	1
COc1ccc(CCNC(=S)Nc2cc(C)ccc2C)cc1	8	4	2	8	3	.
CC(C)(C=O)C1=CC(=O)c2ccccc2C1=O	10	4	3	80*	6	2
